Columns and labels:
Type in all cases: functional
Mus musculus [1] = experiment: Analgesic activity in Wistar Albino mouse at 10 mg/kg, po after 3 hrs by tail-flick technique
How it was run: (§1)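 Tail-flick in Wistar albino mice (25–35 g, either sex, randomly selected), compound given orally as suspension in 1% carboxymethyl cellulose; six animals per group. Reaction time read before dosing and after dosing, cut-off 10 s. Percent analgesic activity = (T2 − T1)/(10 − T1) × 100, T1/T2 being pre/post reaction times; mean of n = 6, one-way ANOVA versus control.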

Mus musculus [2] = experiment: Analgesic activity in Wistar Albino mouse at 20 mg/kg, po after 30 mins by tail-flick technique; how it was run: as §1
Mus musculus [3] = experiment: Analgesic activity in Wistar Albino mouse at 20 mg/kg, po after 1 hr by tail-flick technique; how it was run: as §1
Mus musculus [4] = experiment: Analgesic activity in Wistar Albino mouse at 20 mg/kg, po after 2 hrs by tail-flick technique; how it was run: as §1
Mus musculus [5] = experiment: Analgesic activity in Wistar Albino mouse at 20 mg/kg, po after 3 hrs by tail-flick technique; how it was run: as §1
Rattus norvegicus [6] = experiment: Anti-inflammatory activity against Carrageenan-induced paw oedema rat model at 10 mg/kg after 30 mins
How it was run: (§2)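 Rat carrageenan paw oedema; compound dosed orally as suspension in 1% carboxymethyl cellulose, six rats per group. Paw volume by mercury displacement plethysmography immediately before and at the stated time after carrageenan injection. Percent oedema inhibition computed from pre/post paw volumes of treated versus vehicle-control rats; one-way ANOVA versus control.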

Rattus norvegicus [7] = experiment: Anti-inflammatory activity against Carrageenan-induced paw oedema rat model at 10 mg/kg after 1 hr; how it was run: as §2
Rattus norvegicus [8] = experiment: Anti-inflammatory activity against Carrageenan-induced paw oedema rat model at 10 mg/kg after 2 hrs; how it was run: as §2
Rattus norvegicus [9] = experiment: Anti-inflammatory activity against Carrageenan-induced paw oedema rat model at 10 mg/kg after 3 hrs; how it was run: as §2
Rattus norvegicus [10] = experiment: Anti-inflammatory activity against Carrageenan-induced paw oedema rat model at 20 mg/kg after 30 min; how it was run: as §2
Rattus norvegicus [11] = experiment: Anti-inflammatory activity against Carrageenan-induced paw oedema rat model at 20 mg/kg after 1 hr; how it was run: as §2
Rattus norvegicus [12] = experiment: Anti-inflammatory activity against Carrageenan-induced paw oedema rat model at 20 mg/kg after 2 hrs; how it was run: as §2
Rattus norvegicus [13] = experiment: Anti-inflammatory activity against Carrageenan-induced paw oedema rat model at 20 mg/kg after 3 hrs; how it was run: as §2
Mus musculus [14] = experiment: Analgesic activity in Wistar Albino mouse at 10 mg/kg, po after 30 mins by tail-flick technique; how it was run: as §1
Mus musculus [15] = experiment: Analgesic activity in Wistar Albino mouse at 10 mg/kg, po after 1 hr by tail-flick technique; how it was run: as §1
Mus musculus [16] = experiment: Analgesic activity in Wistar Albino mouse at 10 mg/kg, po after 2 hrs by tail-flick technique; how it was run: as §1

SMILES	Activity (Mus musculus [1]) [%]	Activity (Mus musculus [2]) [%]	Activity (Mus musculus [3]) [%]	Activity (Mus musculus [4]) [%]	Activity (Mus musculus [5]) [%]	Activity (Rattus norvegicus [6]) [%]	Activity (Rattus norvegicus [7]) [%]	Activity (Rattus norvegicus [8]) [%]	Activity (Rattus norvegicus [9]) [%]	Activity (Rattus norvegicus [10]) [%]	Activity (Rattus norvegicus [11]) [%]	Activity (Rattus norvegicus [12]) [%]	Activity (Rattus norvegicus [13]) [%]	Activity (Mus musculus [14]) [%]	Activity (Mus musculus [15]) [%]	Activity (Mus musculus [16]) [%]
O=c1c2ccccc2nc(N/N=C\c2ccccc2[N+](=O)[O-])n1-c1ccccc1	30	42	46	49	39	27	29	34	22	32	33	36	30	35	36	39
O=C(O)Cc1ccccc1Nc1c(Cl)cccc1Cl [DICLOFENAC]	33	46	55	62	39	32	38	39	33	45	52	60	42	37	43	45
CCC/C(C)=N/Nc1nc2ccccc2c(=O)n1-c1ccccc1	33	56	62	62	45	35	41	42	33	46	58	60	41	43	48	50
O=c1c2ccccc2nc(NN=C2CCCCC2)n1-c1ccccc1	25	50	51	53	37	29	33	36	27	39	42	42	35	33	40	46
CCC(CC)=NNc1nc2ccccc2c(=O)n1-c1ccccc1	41	63	69	72	49	34	35	39	32	43	52	56	36	49	55	58
O=c1c2ccccc2nc(NN=C(c2ccccc2)c2ccccc2)n1-c1ccccc1	29	39	41	46	36	27	33	35	26	36	39	42	35	33	36	41
COc1ccc(/C=N\Nc2nc3ccccc3c(=O)n2-c2ccccc2)cc1	30	42	49	50	29	28	30	32	24	33	37	37	30	38	42	43
O=c1c2ccccc2nc(N/N=C\c2ccc(Cl)cc2)n1-c1ccccc1	27	40	45	48	35	26	28	30	23	29	32	37	25	32	34	42
CC/C(C)=N/Nc1nc2ccccc2c(=O)n1-c1ccccc1	31	55	59	61	42	32	36	37	26	38	45	47	36	41	43	50
O=C1Nc2ccccc2/C1=N\Nc1nc2ccccc2c(=O)n1-c1ccccc1	30	47	51	55	35	27	30	31	23	32	36	39	30	36	37	40
Cc1ccccc1/C=N\Nc1nc2ccccc2c(=O)n1-c1ccccc1	33	45	46	48	39	30	32	33	28	36	39	42	30	35	39	40
O=c1c2ccccc2nc(N/N=C\c2ccccc2Cl)n1-c1ccccc1	25	37	39	42	36	21	24	26	20	27	32	35	25	29	30	37
O=c1c2ccccc2nc(N/N=C\c2ccc([N+](=O)[O-])cc2)n1-c1ccccc1	27	38	45	47	33	25	28	30	20	35	35	36	32	34	39	39
Cc1ccc(/C=N\Nc2nc3ccccc3c(=O)n2-c2ccccc2)cc1	33	43	47	50	40	28	33	34	25	38	38	43	36	37	40	40
O=c1c2ccccc2nc(N/N=C\c2ccccc2)n1-c1ccccc1	29	46	50	53	31	28	32	35	29	36	40	43	26	35	38	41
C/C(=N\Nc1nc2ccccc2c(=O)n1-c1ccccc1)c1ccccc1	29	50	53	57	36	31	35	38	29	38	42	46	33	38	43	43

Source: ChEMBL document CHEMBL1144538, “Synthesis and pharmacological evaluation of some 3-phenyl-2-substituted-3H-quinazolin-4-one as analgesic, anti-inflammatory agents” (2007)
